Active and inactive are the calls of the source. No cut-off for these calls is given here.
Assays:
HepG2 [1] = assay: Cytotoxicity against human HepG2 cells after 48 hrs by MTT assay; type: functional, cell-based; details: HepG2, 48 h
Procedure, shortened: (§1)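 Cells seeded in 24-well plates at 1 × 10⁵ cells/well, allowed 12 h, then exposed to test chemical or vehicle for 48 h, in triplicate. Medium replaced with MTT in PBS (pH 7.4) for 4 h at 37 °C; formazan dissolved in DMSO and read at 540 nm. Viability = (test − background)/(control − background) × 100.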

SK-HEP1 [2] = assay: Cytotoxicity against human SKHEP1 cells after 48 hrs by MTT assay; type: functional, cell-based; details: SK-HEP1, 48 h; procedure, shortened: as §1
Hepatocyte [3] = assay: Cytotoxicity against rat hepatocyte cells after 48 hrs by MTT assay; type: cell-based; procedure, shortened: as §1
SK-HEP1 [4] = assay: Cytotoxicity against human SKHEP1 cells at 50 uM after 48 hrs by MTT assay; type: functional, cell-based; procedure, shortened: as §1
[5] = Cytotoxicity against rat hepatocyte cells assessed as survival at 200 uM after 48 hrs by MTT assay; type: cell-based; details: rat hepatocytes, read-out: Activity; procedure, shortened: as §1
Hepatocyte [6] = assay: Cytotoxicity against rat hepatocyte cells at 50 uM after 48 hrs by MTT assay; type: cell-based; details: hepatocytes; procedure, shortened: as §1
HepG2 [7] = assay: Cytotoxicity against human HepG2 cells at 50 uM after 48 hrs by MTT assay; type: functional, cell-based; procedure, shortened: as §1

| SMILES | IC50 (HepG2 [1]) [µM] | IC50 (SK-HEP1 [2]) [µM] | IC50 (Hepatocyte [3]) [µM] | Activity (SK-HEP1 [4]) | viability at 48 h, 200 µM [5] [%] | Activity (Hepatocyte [6]) | Activity (HepG2 [7]) |
| --- | --- | --- | --- | --- | --- | --- | --- |
| C[C@@]12C(=O)OC(=O)[C@]1(C)[C@H]1CC[C@@H]2O1 [CANTHARIDIN] | 11 | 34 | 21 | – | – | – | – |
| O=C1C2C(C(=O)N1c1nc3ccccc3s1)[C@H]1C=C[C@@H]2CC1 (stereo partly drawn) | > 200 | > 200 | > 200 | – | – | – | – |
| O=C1OC(=O)[C@H]2[C@@H]1[C@H]1C=C[C@@H]2C1 | 62 | 151 | > 200 | Active | 80 | Non-toxic | Active |
| O=C1c2ccccc2C(=O)N1c1nccs1 | > 200 | > 200 | > 200 | – | – | – | – |
| O=C1OC(=O)c2cc(Oc3ccc4c(c3)C(=O)OC4=O)ccc21 | 121 | 199 | > 200 | Active | 80 | Non-toxic | Active |
| Cc1cnc(N2C(=O)c3ccccc3C2=O)s1 | > 200 | > 200 | > 200 | – | – | – | – |
| Cc1ccc2c(c1)C(=O)N(c1nc3ccccc3s1)C2=O | > 200 | > 200 | > 200 | – | – | – | – |
| Cc1cnc(/N=C2\OC(=O)C3C2[C@@H]2C=C[C@H]3CC2)s1 (stereo partly drawn) | 92 | > 200 | > 200 | Active | 80 | Non-toxic | Active |
| O=C1OC(=O)C2C3CCC(O3)C12 (stereo not drawn) [DEMETHYL-CANTHARIDIN] | 74 | 126 | 75 | – | – | – | – |
| O=C1C2C(C(=O)N1c1nccs1)[C@H]1C=C[C@@H]2CC1 (stereo partly drawn) | > 200 | > 200 | > 200 | – | – | – | – |
| Cc1cnc(N2C(=O)C3C(C2=O)[C@H]2C=C[C@@H]3CC2)s1 (stereo partly drawn) | > 200 | > 200 | > 200 | – | – | – | – |
| Cc1ccc2c(c1)C(=O)N(c1nccs1)C2=O | > 200 | > 200 | > 200 | – | – | – | – |

Source: ChEMBL document CHEMBL1240502, “Therapeutic effects of cantharidin analogues without bridging ether oxygen on human hepatocellular carcinoma cells” (Eur J Med Chem, 2010)
